pEC50, pIC50: −log10 of the molar value. “And” between values parts separate entries of the source, which are not always exact repeats. Equal values may be shown once. Blank lines part the entries; values can stand above or below the compound they belong to. The source made the active and inactive calls. No cut-off for these calls is given here.
What was measured:
[1] = biological target: T1, Glucose-dependent insulinotropic receptor (Homo sapiens, UniProt Q8TDV5); test: Agonist activity at […] transfected in Xenopus dermal melanophore assessed as dispersion of melatonin-induced pigmentation; format: functional
T1 sequence (Q8TDV5 whole entry): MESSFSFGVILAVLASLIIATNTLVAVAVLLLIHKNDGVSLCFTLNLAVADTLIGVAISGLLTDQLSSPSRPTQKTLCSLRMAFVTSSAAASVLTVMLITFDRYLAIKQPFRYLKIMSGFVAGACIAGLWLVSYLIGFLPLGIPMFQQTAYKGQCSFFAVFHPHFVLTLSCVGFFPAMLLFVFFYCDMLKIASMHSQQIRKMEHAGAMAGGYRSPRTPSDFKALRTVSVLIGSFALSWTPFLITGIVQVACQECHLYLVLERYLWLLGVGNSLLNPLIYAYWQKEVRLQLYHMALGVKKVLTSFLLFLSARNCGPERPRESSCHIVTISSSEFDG
Procedure, shortened: (§1)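 Cultured Xenopus dermal melanophores transiently transfected with GPR119 plasmid, plated in 384-well format. At 48 h post-transfection, pigment aggregated with melatonin (10nM, 1 h), then compounds applied for 1 h. Pigment dispersion read as absorbance (light transmission) to build concentration-response curves; EC50 with log SD, number of determinations given.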

[2] = biological target: T1, Glucose-dependent insulinotropic receptor; test: Inverse agonist activity at GPR119 expressed in HEK293 cells assessed as cAMP level by flash plate assay; format: functional, cell-based
Procedure, shortened: (§2)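 HEK293 cells transiently transfected with GPR119; crude plasma membranes prepared 48 h post-transfection. Membrane adenylyl cyclase read by FlashPlate cAMP kit: 15 µg membrane protein, 60 min at room temperature in 20 mM HEPES pH 7.4 with 10 µM GTP, 0.1 mM ATP, 500 µM IBMX, 10 mM phosphocreatine, creatine phosphokinase. cAMP from on-plate standard curve; usually n = 1 or 2.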

[3] = biological target: T1, Glucose-dependent insulinotropic receptor; test: Agonist activity at GPR119 expressed in HEK293 cells assessed as cAMP level by flash plate assay; format: functional, cell-based; procedure, shortened: as §2
Canis lupus familiaris = species on record: Canis lupus familiaris; test: Agonist activity at dog GPR119 transfected in Xenopus dermal melanophore assessed as dispersion of melatonin-induced pigmentation; format: functional; procedure, shortened: as §1
[4] = Tmax in C57BL/6J mouse at 10 mg/kg, po; format: ADME, organism-based; parameters: dose 10 mg/kg, route oral; conditions: in vivo
Procedure, shortened: (§3)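 Mouse oral PK: C57/bl6J mice given a single 10 mg/kg po dose; plasma exposure profile used to derive tmax, Cmax, AUC (area under exposure curve) and terminal t1/2. No iv arm run in mouse.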

[5] = biological target: T2, Glucose-dependent insulinotropic receptor (Mus musculus) (UniProt Q7TQP3); test: Agonist activity at mouse GPR119 transfected in Xenopus dermal melanophore assessed as dispersion of melatonin-induced pigmentation; format: functional; procedure, shortened: as §1
T2 sequence (whole entry): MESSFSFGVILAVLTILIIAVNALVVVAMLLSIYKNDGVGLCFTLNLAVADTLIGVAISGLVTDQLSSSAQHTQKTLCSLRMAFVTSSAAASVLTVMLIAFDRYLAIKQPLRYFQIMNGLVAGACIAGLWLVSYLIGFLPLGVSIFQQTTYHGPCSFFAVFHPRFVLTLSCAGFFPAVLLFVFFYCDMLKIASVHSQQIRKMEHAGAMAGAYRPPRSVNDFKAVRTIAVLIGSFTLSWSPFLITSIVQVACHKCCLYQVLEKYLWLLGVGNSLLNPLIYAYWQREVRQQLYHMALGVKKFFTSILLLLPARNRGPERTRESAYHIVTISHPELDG

[6] = Agonist activity at GPR119 in hamster HIT-T15 cells stimulation of assessed as cAMP production; format: functional, cell-based; conditions: Cricetinae
[7] = Oral bioavailability in Sprague-Dawley rat at 10 mg/kg; format: ADME, organism-based; conditions: in vivo
Procedure, shortened: (§4)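 Rat oral PK: single 10 mg/kg po dose; plasma tmax, Cmax, AUC, terminal t1/2 determined, with oral bioavailability (%F) also reported.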

[8] = Tmax in Sprague-Dawley rat at 10 mg/kg, po; format: ADME, organism-based; parameters: dose 10 mg/kg, route oral; conditions: in vivo; procedure, shortened: as §4
[9] = Cmax in C57BL/6J mouse at 10 mg/kg, po; format: ADME, organism-based; parameters: dose 10 mg/kg, route oral; conditions: in vivo; procedure, shortened: as §3
[10] = Inhibition of cytochrome
Mus musculus [11] = species on record: Mus musculus; test: Increase in glucose dependent insulin release in diabetic KK/ay mouse by oral glucose tolerance test; format: functional, organism-based
[12] = Half life in C57BL/6J mouse at 10 mg/kg, po; format: ADME, organism-based; parameters: dose 10 mg/kg, route oral; conditions: in vivo; procedure, shortened: as §3
Mus musculus [13] = test: Increase in glucose dependent insulin release in GPR119 deficient C57BL/6J mouse at 20 mg/kg, po by oral glucose tolerance test; format: functional, organism-based; parameters: dose 20 mg/kg
[14] = AUC in C57BL/6J mouse at 10 mg/kg, po; format: ADME, organism-based; parameters: dose 10 mg/kg, route oral; conditions: plasma; procedure, shortened: as §3
[15] = AUC in Sprague-Dawley rat at 10 mg/kg, po; format: ADME, organism-based; parameters: dose 10 mg/kg, route oral; conditions: plasma; procedure, shortened: as §4
[16] = Cmax in Sprague-Dawley rat at 10 mg/kg, po; format: ADME, organism-based; parameters: dose 10 mg/kg, route oral; conditions: in vivo; procedure, shortened: as §4
Macaca fascicularis = species on record: Macaca fascicularis; test: Agonist activity at cynomolgus monkey GPR119 transfected in Xenopus dermal melanophore assessed as dispersion of melatonin-induced pigmentation; format: functional; procedure, shortened: as §1
[17] = Half life in Sprague-Dawley rat at 10 mg/kg, po; format: ADME, organism-based; parameters: dose 10 mg/kg, route oral; conditions: in vivo; procedure, shortened: as §4
[18] = biological target: Voltage-gated inwardly rectifying potassium channel KCNH2 (Homo sapiens, UniProt Q12809); test: Inhibition of hERG upto 10 uM by patch clamp assay; format: toxicity
Voltage-gated inwardly rectifying potassium channel KCNH2, sequence (Q12809 whole entry): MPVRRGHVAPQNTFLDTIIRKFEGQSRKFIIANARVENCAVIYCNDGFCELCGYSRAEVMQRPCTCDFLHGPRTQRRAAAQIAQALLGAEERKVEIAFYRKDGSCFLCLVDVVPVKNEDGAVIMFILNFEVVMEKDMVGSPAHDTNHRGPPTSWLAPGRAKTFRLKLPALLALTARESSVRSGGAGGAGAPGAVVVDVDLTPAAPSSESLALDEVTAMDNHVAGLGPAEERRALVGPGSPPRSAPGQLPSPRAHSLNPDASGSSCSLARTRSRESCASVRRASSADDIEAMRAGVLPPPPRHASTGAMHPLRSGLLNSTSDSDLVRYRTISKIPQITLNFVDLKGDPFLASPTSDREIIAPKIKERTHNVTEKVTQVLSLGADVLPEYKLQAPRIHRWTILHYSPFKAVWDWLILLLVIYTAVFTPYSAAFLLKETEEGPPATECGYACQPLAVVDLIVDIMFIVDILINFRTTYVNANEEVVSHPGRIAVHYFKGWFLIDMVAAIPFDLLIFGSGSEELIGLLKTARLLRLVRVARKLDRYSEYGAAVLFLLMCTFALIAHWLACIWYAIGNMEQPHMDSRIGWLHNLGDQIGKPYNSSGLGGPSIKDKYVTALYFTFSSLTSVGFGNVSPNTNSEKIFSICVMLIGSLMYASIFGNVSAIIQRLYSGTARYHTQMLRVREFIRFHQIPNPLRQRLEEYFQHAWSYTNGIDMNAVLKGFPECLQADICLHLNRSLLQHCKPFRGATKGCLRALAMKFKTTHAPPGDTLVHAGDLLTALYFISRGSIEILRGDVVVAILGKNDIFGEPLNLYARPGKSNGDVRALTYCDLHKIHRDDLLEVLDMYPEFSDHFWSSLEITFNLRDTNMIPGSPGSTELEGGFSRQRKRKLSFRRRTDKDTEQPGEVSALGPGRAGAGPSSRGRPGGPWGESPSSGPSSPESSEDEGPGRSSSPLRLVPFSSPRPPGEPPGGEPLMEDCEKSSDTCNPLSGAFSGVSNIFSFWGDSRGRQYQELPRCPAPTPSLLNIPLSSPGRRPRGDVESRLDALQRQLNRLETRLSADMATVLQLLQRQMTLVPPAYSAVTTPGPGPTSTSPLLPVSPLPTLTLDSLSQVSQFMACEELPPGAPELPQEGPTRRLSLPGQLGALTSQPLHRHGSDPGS
Procedure, shortened: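 hERG channel current measured by patch clamp, compound tested up to 10 µM.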

Rattus norvegicus = test: Effect on glucose excursion in Sprague-Dawley rat at 30 mg/kg, po by oral glucose tolerance test; format: functional, organism-based; parameters: dose 30 mg/kg
[19] = biological target: T3, Glucose-dependent insulinotropic receptor (Rattus norvegicus) (UniProt Q7TQN8); test: Agonist activity at rat GPR119 transfected in Xenopus dermal melanophore assessed as dispersion of melatonin-induced pigmentation; format: functional; procedure, shortened: as §1
T3 sequence (whole entry): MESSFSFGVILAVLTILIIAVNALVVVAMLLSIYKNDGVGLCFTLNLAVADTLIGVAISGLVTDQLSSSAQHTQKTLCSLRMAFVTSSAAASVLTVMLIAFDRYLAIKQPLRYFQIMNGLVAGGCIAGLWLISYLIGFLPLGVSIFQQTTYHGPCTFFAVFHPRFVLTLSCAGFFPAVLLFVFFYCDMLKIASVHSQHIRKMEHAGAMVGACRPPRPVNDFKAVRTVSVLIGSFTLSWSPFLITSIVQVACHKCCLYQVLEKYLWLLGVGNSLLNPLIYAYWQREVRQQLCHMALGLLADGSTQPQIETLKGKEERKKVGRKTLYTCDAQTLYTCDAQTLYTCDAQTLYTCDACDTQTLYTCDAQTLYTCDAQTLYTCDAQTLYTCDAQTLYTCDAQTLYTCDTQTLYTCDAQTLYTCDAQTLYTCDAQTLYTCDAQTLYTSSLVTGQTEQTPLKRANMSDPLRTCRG

Mus musculus [20] = test: Increase in glucose dependent insulin release in wild type C57BL/6J mouse at 20 mg/kg, po by oral glucose tolerance test; format: functional, organism-based; parameters: dose 20 mg/kg

pEC50 [1]: 6.18
Structure (SMILES): CS(=O)(=O)c1ccc(Nc2ncnc(N3CCC(c4nc(-c5cccnc5)[n-][o+]4)CC3)c2[N+](=O)[O-])cc1

pEC50 [1]: 8.00
Structure (SMILES): CCc1noc(C2CCN(c3ncnc(Nc4ccc(S(C)(=O)=O)cc4)c3[N+](=O)[O-])CC2)n1

pEC50 [1]: 7.77
Structure (SMILES): CCS(=O)(=O)c1ccc(Nc2ncnc(N3CCC(c4nc(C(C)C)no4)CC3)c2[N+](=O)[O-])cc1

pEC50 [1]: 6.96
Structure (SMILES): CCSc1ccc(Nc2ncnc(N3CCC(c4nc(C(C)C)no4)CC3)c2[N+](=O)[O-])cc1

pEC50 [1]: 8.33
Structure (SMILES): CCCS(=O)(=O)c1ccc(Nc2ncnc(N3CCC(c4nc(C(C)C)no4)CC3)c2[N+](=O)[O-])cc1

pEC50 [1]: 6.59
Structure (SMILES): Cc1noc(C2CCN(c3ncnc(Nc4ccc(S(C)(=O)=O)cc4)c3[N+](=O)[O-])CC2)n1

pIC50 [2]: 6.30
Structure (SMILES): CCOC(=O)C1CCN(c2ncnc(Oc3ccc(OCCOC)cc3)c2[N+](=O)[O-])CC1

pIC50 [2]: 7.30
Structure (SMILES): CCOC(=O)C1CCN(c2ncnc(Oc3ccc(Br)cc3)c2[N+](=O)[O-])CC1

pEC50 [3]: 6.40
Structure (SMILES): CCOC(=O)C1CCN(c2ncnc(Nc3ccc(-n4cncn4)cc3)c2[N+](=O)[O-])CC1

pEC50 [3]: 5.60
Structure (SMILES): CCOC(=O)C1CCN(c2ncnc(Oc3ccc(-n4cncn4)cc3)c2[N+](=O)[O-])CC1

pEC50 [3]: 5.72
Structure (SMILES): CCOC(=O)C1CCN(c2ncnc(Oc3ccc(S(C)(=O)=O)cc3)c2[N+](=O)[O-])CC1

pEC50 [1]: 7.77
Structure (SMILES): CC[S+]([O-])c1ccc(Nc2ncnc(N3CCC(c4nc(C(C)C)no4)CC3)c2[N+](=O)[O-])cc1 (stereo not drawn)

pEC50 [1]: 7.62
Structure (SMILES): CS(=O)(=O)c1ccc(Nc2ncnc(N3CCC(c4nc(-c5cccc(C(F)(F)F)c5)no4)CC3)c2[N+](=O)[O-])cc1

Tmax [4]: 0.5 h
Activity [5]: 12 nM
pEC50 [6]: 8.33
bioavailability [7]: 12%
Tmax [8]: 1 h
Cmax [9]: 4980 ng/mL
Activity [10]: inactive
pEC50 [1]: 9.17
half-life [12]: 3.4 h
AUC [14]: 19800 ng·h/mL
AUC [15]: 263 ng·h/mL
Cmax [16]: 126 ng/mL and 250 nM
half-life [17]: 1.1 h
Activity [19]: 14 nM
Structure (SMILES): CC(C)c1noc(C2CCN(c3ncnc(Nc4ccc(S(C)(=O)=O)cc4F)c3[N+](=O)[O-])CC2)n1
Activity (Canis lupus familiaris): 1.6 nM
Activity (Mus musculus [11]): Active
Activity (Mus musculus [13]): inactive
Activity (Macaca fascicularis): 0.4 nM
Activity [18]: Not Active
Activity (Rattus norvegicus): inactive
Activity (Mus musculus [20]): Active

pEC50 [1]: 7.60
Structure (SMILES): CS(=O)(=O)c1ccc(Nc2ncnc(N3CCC(c4nc(C5CC5)no4)CC3)c2[N+](=O)[O-])cc1

pEC50 [1]: 8.82
Structure (SMILES): CC(C)(C)c1noc(C2CCN(c3ncnc(Nc4ccc(S(C)(=O)=O)cc4)c3[N+](=O)[O-])CC2)n1

pEC50 [1]: 8.15
Structure (SMILES): CCS(=O)(=O)c1ccc(Nc2ncnc(N3CCC(c4nc(C(C)C)[n-][o+]4)CC3)c2[N+](=O)[O-])c(F)c1

pEC50 [3]: 5.77
Structure (SMILES): CCOC(=O)C1CCN(c2ncnc(Oc3ccc(CCC(C)=O)cc3)c2[N+](=O)[O-])CC1

pEC50 [1]: 8.24
Structure (SMILES): CC(C)c1noc(C2CCN(c3ncnc(Nc4ccc(S(C)(=O)=O)cc4)c3[N+](=O)[O-])CC2)n1

pEC50 [3]: 5.92
Structure (SMILES): CCOC(=O)C1CCN(c2ncnc(Nc3ccc(S(C)(=O)=O)cc3)c2[N+](=O)[O-])CC1

pEC50 [3]: 6.00
Structure (SMILES): CCOC(=O)C1CCN(c2ncnc(Oc3ccc(C(=O)CC(=O)OC)cc3)c2[N+](=O)[O-])CC1

pEC50 [3]: 5.52
Structure (SMILES): CCOC(=O)C1CCN(c2ncnc(Oc3ccc(S(N)(=O)=O)cc3)c2[N+](=O)[O-])CC1

pEC50 [1]: 6.37
Structure (SMILES): CCCc1noc(C2CCN(c3ncnc(Nc4ccc(S(C)(=O)=O)cc4)c3[N+](=O)[O-])CC2)n1

pEC50 [1]: 8.11
Structure (SMILES): CC(C)c1noc(C2CCN(c3ncnc(Nc4ccc(S(=O)(=O)C(C)C)cc4)c3[N+](=O)[O-])CC2)n1

pEC50 [1]: 8.10
Structure (SMILES): CC(C)c1nc(C2CCN(c3ncnc(Nc4ccc(S(=O)(=O)C(C)C)cc4F)c3[N+](=O)[O-])CC2)[o+][n-]1

pEC50 [1]: 8.47
Structure (SMILES): CC(C)c1noc(C2CCN(c3ncnc(Nc4ccc(S(C)(=O)=O)c(F)c4)c3[N+](=O)[O-])CC2)n1

pEC50 [1]: 6.80
Structure (SMILES): CS(=O)(=O)c1ccc(Nc2ncnc(N3CCC(c4nc(CC5CC5)no4)CC3)c2[N+](=O)[O-])cc1

pIC50 [2]: 7.08
Structure (SMILES): CCOC(=O)C1CCN(c2ncnc(Oc3cc(C(F)(F)F)nn3C)c2[N+](=O)[O-])CC1

From ChEMBL document CHEMBL1139413, “Discovery of the first potent and orally efficacious agonist of the orphan G-protein coupled receptor 119” (J Med Chem, 2008)
